Source: PubChem BioAssay (several laboratories)
Apaf1 inhib: human Apaf-1 inhibition | hit rate 0.71% among 330,000 | reconstituted apoptosome caspase-3 activity, DEVD-Rh110 fluorescence | inhibition, % at 20 µM; active = inhibition of at least 40% at 20 µM;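 also: plate controls were DMSO wells for no effect and DEVD-CHO caspase inhibitor wells for full effect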
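Material: biochemical Apaf-1 apoptosome reconstitution. Medium: Hepes buffer, pH 7.5. Also added: cytochrome c activation, bis-DEVD rhodamine 110 substrate. Timing: 30 min compound preincubation, 50 min activation, room temperature. Measured by: rhodamine 110 fluorescence at Ex 480/Em 540 nm.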
MEKK2 mut-MEK5: signal of MEK5 binding to mutant human MEKK2 PB1 domain | bead flow cytometry, Alexa488-MEK5 binding to MEKK2 mutant | percent response, % at 10 µM | hit rate 0.35% among 290,000 | AID 1530; in the data active = percent response above about 24%, passing the limit was not always enough
MEKK2wt PB1 HTS: raises or lowers MEK5 binding to wildtype human MEKK2 PB1 domain | Q9Y2U5 | bead flow cytometry, Alexa488-MEK5 binding to MEKK2 WT; actives lie on both sides | binding response (% of control), % at 10 µM | hit rate 1.1% among 290,000; in the data active = binding response below about 67% or above about 130%; inconclusive = no clear call, values can overlap the other calls; inactive = in between
UBC13 inh: inhibitors of human UBC13 polyubiquitin chain formation; P61088; TR-FRET; inhibition, % at 20 µM; hit rate 0.47% among 330,000; AID 485273; in the data active = inhibition above about 45%, passing the limit was not always enough; inconclusive = no clear call, values can overlap the other calls
MEKK3 PB1 HTS: MEKK3-MEK5 PB1 interaction, increase or decrease. Q99759. bead-based flow cytometry, Alexa488-MEK5 binding to MEKK3; actives lie on both sides; 0 = blocked by unlabeled MEK5, 100 = vehicle. binding response (% of control), % at 10 µM. hit rate 1.4% among 290,000;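 active = binding response more than 3 SD above or below the average of its plate-row segment, actives on both sides; inconclusive = wells at one plate position flagged as instrument error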;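 also: Alexa488 bead fluorescence after subtracting the streptavidin-only scavenger bead signal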
Target sequence (Q99759 whole entry, looked up): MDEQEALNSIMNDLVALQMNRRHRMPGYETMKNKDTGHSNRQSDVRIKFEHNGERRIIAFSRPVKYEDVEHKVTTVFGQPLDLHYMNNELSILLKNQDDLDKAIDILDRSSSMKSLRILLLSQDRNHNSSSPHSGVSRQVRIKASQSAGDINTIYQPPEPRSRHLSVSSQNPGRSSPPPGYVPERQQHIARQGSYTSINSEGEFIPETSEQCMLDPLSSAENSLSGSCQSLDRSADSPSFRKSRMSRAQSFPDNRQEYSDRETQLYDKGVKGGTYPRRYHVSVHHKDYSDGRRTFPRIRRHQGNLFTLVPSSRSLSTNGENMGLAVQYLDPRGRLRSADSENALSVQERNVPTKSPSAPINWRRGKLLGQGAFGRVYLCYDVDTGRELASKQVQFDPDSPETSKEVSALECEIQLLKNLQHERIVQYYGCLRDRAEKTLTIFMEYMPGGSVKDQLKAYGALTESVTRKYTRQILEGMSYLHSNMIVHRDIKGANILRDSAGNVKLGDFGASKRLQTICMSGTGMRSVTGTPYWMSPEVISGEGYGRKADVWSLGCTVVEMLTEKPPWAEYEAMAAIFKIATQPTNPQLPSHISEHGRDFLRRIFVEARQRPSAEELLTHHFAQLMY
MEKK2wt confirm: raises or lowers MEK5 binding to wildtype human MEKK2, retest; shares compounds with MEKK3 PB1 HTS; bead flow cytometry, Alexa488-MEK5 binding to MEKK2 WT; actives lie on both sides; binding response (% of control), % at 10 µM; hit rate 2.4% among 5,900; in the data active = binding response below about 16% or above about 210%; inactive = in between
MEKK2mut confirm: signal of MEK5 binding to mutant human MEKK2, retest. shares compounds with MEKK3 PB1 HTS. bead flow cytometry, Alexa488-MEK5 binding to MEKK2 mutant. percent response, % at 10 µM. hit rate 2% among 5,900; in the data active = percent response mostly above about 71%, no sharp cut-off; inactive = mostly below about 38%;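 also: higher means compound restores mutant binding toward wildtype level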
MEKK3-MEK5 inh: MEKK3-MEK5 PB1 inhibition, single concentration confirmation. shares compounds with MEKK3 PB1 HTS. bead flow cytometry, Alexa488-MEK5 binding to MEKK3; hits give low values. binding response (% of control), % at 10 µM. hit rate 1.8% among 5,900;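 active = binding response below 72% of control, or above a set upper limit, though filed actives all read lower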;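 also: 100% = DMSO only wells and 0% = binding blocked by excess unlabeled MEK5; lower values mean stronger disruption of MEK5 binding to MEKK3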
The depositor's hits bear a star; ? = inconclusive; . = no result given; [ ] = dose if it differs, or a comment. Rows were chosen to be rich in hits. Some 2.9% of all compounds tested hit in one or more screens of this group.

SMILES	Apaf1 inhib	MEKK2 mut-MEK5	MEKK2wt PB1 HTS	UBC13 inh	MEKK3 PB1 HTS	MEKK2wt confirm	MEKK2mut confirm	MEKK3-MEK5 inh
O=S(=O)(NC1CCCC1)c1ccc(S(=O)(=O)NC2CCCC2)cc1	-14	-2	90	11	93	.	.	.
Clc1ccc(OCCCNCc2ccccc2)c2ccccc12	27	28*	253*	32	117	161	29	102
C/C(=N\NC(=O)CSc1ncccn1)c1ccc2c(c1)OCCO2	0	-5	95	-9	85	.	.	.
O=C(Nc1ccc(OC(F)F)cc1)Nc1cccc(C(F)(F)F)c1	1	17	209*	5	113	115	-1	93
OCc1cn(-c2ccccc2)nc1-c1ccc(-c2nn(-c3ccccc3)cc2CO)cc1	6	-8	94	13	92	.	.	.
COc1cc(C(=O)NCc2ccc(-c3nc4ccccc4s3)cc2)cc(OC)c1OC	0	0	107	12	136*	105	2	99
COc1cc(C)ccc1OCCCOc1c(Cl)cccc1Cl	15	0	106	-10	133*	102	-2	102
CCN1CCN(S(=O)(=O)c2ccc3ccccc3c2)CC1	2	-20	67	-8	50*[inhibitor]	104	2	101
COc1ccc(C(=O)CSc2nnc(NC(=O)C3CC(=O)N(c4ccccc4)C3)s2)cc1 (stereo not given)	14	1	105	-9	136*	104	9	104
CN=C(Nc1cc(C)nn1CCC#N)c1ccccc1	2	4	104	-10	100	.	.	.
Cc1ccc2nc(N(CCCN(C)C)C(=O)c3ccc(S(=O)(=O)N(C)C)cc3)sc2c1	7	0	102	35	94	.	.	.
Cn1nc(-c2ccc(Cl)cc2)c2cc(C(=O)NCC3CCCO3)sc21 (stereo not given)	9	2	106	29	102	.	.	.
CCCCNC(=S)Nc1ccccc1F	-8	25*	108	-1	111	108	0	101
COc1ccc2[nH]c3c(=O)n(Cc4ccc(C(=O)NCC5CCCO5)cc4)c(=S)[nH]c3c2c1 (stereo not given)	-19	178*	119	-1	128	102	5	103
CCCCN1CC[C@@H]2C=CC[C@H](C(=O)OC)[C@@H]2C1=O	2	.	.	.	.	.	.	.
CCOC(=O)c1ccc(NC(=O)c2ccc[n+]([O-])c2)cc1	2	7	103	4	103	.	.	.
O=C(NCC1CCCO1)c1csc2c1CCCCC2 (stereo not given)	-12	-39	-4.0*[inhibitor]	1	0.0*[inhibitor]	107	9	106
Cc1ccc2nc(Cl)c(C3CC(c4ccco4)=NN3S(C)(=O)=O)cc2c1 (stereo not given)	10	-31	84	-1	72*[inhibitor]	104	-3	105
O=C(NNC(=O)c1ccc(F)cc1F)c1ccc(-n2cnnn2)cc1	-1	7	104	4	104	.	.	.
CCC(=O)N[C@@H]1CC(C(C)(C)NC(=O)CC)CC=C1C (stereo not given in full)	2	-21	1.0*[inhibitor]	2	2.0*[inhibitor]	105	3	101
O=C(C1=C[C@@H](c2coc3ccccc3c2=O)C[C@@H](OCc2ccc(CO)cc2)O1)N1CCOCC1	14	1	101	-1	82*[inhibitor]	97	-3	98
COCCn1c(SCC(=O)Nc2ccccc2)nc2c(oc3ccccc32)c1=O	-22	-46	7.0*[inhibitor]	4	4.0*[inhibitor]	107	-3	106
COCc1[nH][nH]c(=O)c1/C=N/N1CCOCC1	-3	-17	56	1	40*[inhibitor]	104	5	107
COc1cccc(-c2nc3ccccc3s2)c1O	15	-1	121	1	117	.	.	.
O=C(CSc1nc2cc(S(=O)(=O)N3CCOCC3)ccc2o1)NC1CCCc2ccccc21 (stereo not given)	6	-21	3.0*[inhibitor]	-4	2.0*[inhibitor]	98	0	101
SMILES	Apaf1 inhib	MEKK2 mut-MEK5	MEKK2wt PB1 HTS	UBC13 inh	MEKK3 PB1 HTS	MEKK2wt confirm	MEKK2mut confirm	MEKK3-MEK5 inh
Cc1ccc(-c2nc3ccccc3c(=O)n2NC(=O)c2cccs2)cc1	0	1	104	2	129*	99	0	101
COc1ccc(OC)c(S(=O)(=O)n2nc(C)cc2C)c1	-38	7	125	-1	135*	95	-1	101
Cc1ccc(C)c2c1cc(C)c1nnc(SCC(=O)c3cccs3)n12	-5	4	112	12	148*	99	-6	97
CC(C)C1CC(CCN2CCCCC2)(c2ccccc2)CCO1 (stereo not given)	1	3	108	10	103	.	.	.
C[C@H](CO)N1C[C@H](C)[C@@H](CN(C)Cc2ccncc2)Oc2c(cccc2N(C)C)C1=O	-6	.	.	11	.	.	.	.
CN1/C(=C\C(=O)c2cncc(Br)c2)C(C)(C)c2ccccc21	11	-3	97	-4	98	.	.	.
Cc1c(CCOC(=O)C23CC4CC(CC(C4)C2)C3)sc[n+]1Cc1ccccc1	1	2	112	14	102	.	.	.
CCOC(=O)C1CCCN(S(=O)(=O)c2cccs2)C1 (stereo not given)	-3	7	114	-5	122*	97	-7	97
CCCn1nnc(NC(=O)c2sc3ccccc3c2Cl)n1	-7	-14	81	-12	74*[inhibitor]	104	9	103
CNC(=O)c1ccc(=O)n(Cc2cccc(C(F)(F)F)c2)c1	-7	-4	95	2	106	.	.	.
O=C(NC1CCN(Cc2ccccc2)CC1)c1cccc(S(=O)(=O)Nc2ccc(SC(F)F)cc2)c1	14	.	.	19	.	.	.	.
COc1cc(/C=N/N2CCN(C3c4ccccc4-c4ccccc43)CC2)cc(OC)c1O	8	3	100	4	98	.	.	.
O=C(OCc1cc(=O)n2ccsc2n1)c1ccccc1NCCO	-3	.	.	-3	.	.	.	.
CS(=O)(=O)N1CCN(c2ccc([N+](=O)[O-])cc2C(F)(F)F)CC1	-9	4	98	-9	92	.	.	.
COc1ccc(CNC(=O)CC23CC4CC(CC(C4)C2)C3)cc1OC	-2	2	105	4	102	.	.	.
COc1ccc(S(=O)(=O)N2CC(C(=O)O)Oc3ccc(Cl)cc32)cc1 (stereo not given)	6	36*	131	-5	90	98	-3	102
CC12CC3(C)CC(C)(C1)CC(C(=O)Nc1nn[nH]n1)(C2)C3	11	-14	87	-5	81*[inhibitor]	91	-4	99
